PMC11568512 (Chemical communications (Cambridge, England), 2024)

Tests used:
[1] = test system: transferrin receptor 1 (TfR1); assay: Western blot of iron handlers; assay type: cell-based; settings: DFX 50 μM, QT and IQT 5 μM, FAC 50 μM
Procedure, shortened: (§1)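 A2780 cancer cells were exposed to test compounds (5 μM) or the reference iron chelator deferasirox (50 μM), with DMSO vehicle as control. Transferrin receptor 1 and ferritin heavy chain were probed by Western blot as markers of iron signalling. Statistics used t-tests versus DMSO vehicle.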

[2] = test system: ferritin heavy chain (ferritin H); assay: Western blot of iron handlers; assay type: cell-based; settings: DFX 50 μM, QT and IQT 5 μM, FAC 50 μM
Procedure, shortened: as §1

A2780 cells = assay: Cell cycle analysis by flow cytometry; assay type: cell-based; settings: A2780, 24-hour incubation, DFX 50 μM, QT and IQT 5 μM
A2780 = assay: Antiproliferative activity, resazurin assay; assay type: cell-based; settings: Homo sapiens, A2780, 72 h, read-out: IC50 A2780
MDA-MB-231 = assay: Antiproliferative activity, resazurin assay; assay type: cell-based; settings: Homo sapiens, MDA-MB-231, 72 h, read-out: IC50 MDA-MB-231
[3] = test system: tested cancer cell lines (MDA-MB-231, A2780); assay: Antiproliferative activity, text summary over tested cancer cell lines; assay type: cell-based; settings: 72 h, read-out: IC50 range in the tested cancer cell lines
[4] = cited from earlier work

In the case of ferric ammonium citrate [FAC], the TfR1 expression level [1] is reported as “decreased TfR1 expression” and the “ferritin H expression level” value [2] is reported as “upregulation of ferritin”.

For `O=C(O)c1ccc(-n2nc(-c3ccccc3O)nc2-c2ccccc2O)cc1` [DFX, deferasirox], the TfR1 expression level [1] was “upregulation of TfR1”, the cell cycle effect (A2780 cells) was “cell accumulation in the S-phase” and the IC50 (A2780) was 12 ± 2 µM. The “ferritin H expression level” value [2] was “degradation of ferritin”, the IC50 (MDA-MB-231) was 15 ± 2 µM and the IC50 [3] was 10 to 20 µM.

For `Cc1nc(-[n+]2nc(-c3ccccc3)nn2-c2ccccc2)sc1C.[Br-]` [MTT, 3-(4,5-dimethyl-2-thiazolyl)-2,5-diphenyl-tetrazolium], the “reduction in FBS” value [4] is listed as “prone to reduction in FBS”.
